Measured values of several laboratories.
LRRK2 G2019S: Leucine-rich repeat serine/threonine-protein kinase 2 (LRRK2, Homo sapiens, UniProt Q5S007, G2019S)
LRRK2: Leucine-rich repeat serine/threonine-protein kinase 2 (LRRK2, Homo sapiens, UniProt Q5S007)

With `Nc1ncc(-c2nc(N3CCOCC3)nc(N3CCOCC3)n2)c(C(F)F)n1` the remaining binding was 91% (LRRK2 G2019S; binding; competition with immobilised ligand; 10 µM).
`Cn1cc(-c2cccc(N3CCc4c(sc5c4CC(C)(C)C5)C3=O)c2CO)cc(Nc2ccncn2)c1=O` gave an inhibition of -1% (LRRK2; enzyme activity; inhibitor; 1 µM).
`O=c1[nH]c2ccccc2n1C1CCN(Cc2ccc(-c3[nH]c4cc5ncnc5cc4nc3-c3ccccc3)cc2)CC1` has a remaining signal of 103% (LRRK2; cell-free assay; 0.5 µM).
The remaining binding of `N#CC1(c2ccccn2)CCN(Cc2cc(C(=O)O)c(=O)n3ccccc23)CC1` is reported as 100% (LRRK2 G2019S; cell-free assay; competition with immobilised ligand; 1 µM).
`C#Cc1n[nH]c2c(-c3cn(C(C)c4ccccn4)c(=O)[nH]c3=O)cc(F)cc12` (stereo not drawn) has an inhibition of -0.2% (LRRK2; enzyme activity; inhibitor; 1 µM).
`Cn1cncc1[C@@](O)(COc1ccc(C#N)cc1-c1ccc(OC(F)(F)F)cc1)c1ccc(C#N)cc1` has a remaining binding of 91% (LRRK2 G2019S; cell-free assay; competition with immobilised ligand; 1 µM).
For `CC(C)(C)c1cc(C=C(C#N)C#N)cc(Br)c1O`, the remaining activity was 109% (LRRK2; enzyme activity; inhibitor; 0.5 µM).
For `Cc1nn(C)cc1-c1nc2c(N3CCN(Cc4ccc(Cl)cc4)CC3)c(Cl)cnc2[nH]1`, the remaining binding was 85% (LRRK2 G2019S; binding; competition with immobilised ligand; 1 µM).
`COc1ncccc1-c1cnn2ccc(N3CCN(C(=O)OC(C)C)CC3)nc12` gave a remaining binding of 87% (LRRK2; binding; competition with immobilised ligand; 1 µM).
